Published values of several laboratories.
Each line is one published result; the experiments were not run side by side.
Target: Receptor tyrosine-protein kinase erbB-2 (ERBB2, Homo sapiens, UniProt P04626)

SMILES | read-out | action | method | tested at | endpoint | result
COc1cc2nccc(Oc3ccc(NC(=O)c4c5n(n(-c6ccc(F)cc6)c4=O)CCCC5)cc3)c2cc1OC | enzyme activity | inhibitor | – | 0.1 µM | inhibition | -1%
COc1cc(Nc2c(C#N)cnc3cc(OCCCN4CCN(C)CC4)c(OC)cc23)c(Cl)cc1Cl | cell-free assay | – | – | 0.5 µM | remaining signal | 32.9%
CC(C)(C)c1nc(-c2cccc(NS(=O)(=O)c3c(F)cccc3F)c2F)c(-c2ccnc(N)n2)s1 | enzyme activity | inhibitor | radiometric | 1 µM | remaining activity | 96%
C=CC(=O)Nc1cc(Nc2nccc(Nc3cc(Cl)c(F)cc3C(C)(C)O)n2)c(OC)cc1N1CC[C@@H](N(C)C)C1 | enzyme activity | inhibitor | – | 1 µM | inhibition | 73%
O=C(CSc1nc2nccnc2c(=O)n1CCc1ccccc1)Nc1nccs1 | enzyme activity | inhibitor | – | 10 µM | inhibition | -11%
Cc1ccc(NC(=O)c2ccc(C)c(C(F)(F)F)c2)cc1C#Cc1nn(C2CCC(O)CC2)c2ncnc(N)c12 (stereo not shown) | cell-free assay | – | – | 10 µM | remaining signal | 4%
CC(C)(O)[C@H]1CC[C@H](Nc2ccc3ncc(-c4cccc(C(F)(F)F)c4)n3n2)CC1 | enzyme activity | inhibitor | – | 1 µM | remaining activity | 92%
CS(=O)(=O)N1CCCC(NC(=O)[C@H](CCC2CCCCC2)NC(=O)c2ccc(CNc3ncnc4c3nnn4-c3ccccc3)cc2)C1 (stereo partly shown) | cell-free assay | – | competition with immobilised ligand | 0.1 µM | remaining binding | 100%
CN1CC(Oc2cnc(C#N)cc2-c2ccn3nc(NC(=O)C4CC4)cc3c2)C1 | enzyme activity | inhibitor | – | 1 µM | inhibition | -3%
C[C@@]1(Cc2ccc(C#N)cc2)C(=O)N(c2cc(Cl)cc(Cl)c2)c2ncc(C(=O)NC3(c4nc(C5CCC5)no4)CC3)n21 | cell-free assay | – | competition with immobilised ligand | 1 µM | remaining binding | 100%
CC#CC(=O)Nc1cc2c(Nc3ccc(F)c(Cl)c3)ncnc2cn1 | cell-free assay | – | – | 0.5 µM | remaining signal | 2.36%
N#Cc1ccc(Nc2ccc3[nH]c(=O)[nH]c3c2)c(Cl)c1 | cell-free assay | – | competition with immobilised ligand | 1 µM | remaining binding | 100%
COc1cc2ncnc(Nc3ccc(Oc4ccccc4)cc3C)c2cc1OC | enzyme activity | inhibitor | – | 1 µM | inhibition | 55%
Cn1nc(C(F)(F)F)cc1-c1cnc(N2CCc3cc(S(=O)(=O)Nc4c(F)cc(Cl)cc4F)cc(N4CCCC4=O)c32)nc1 | cell-free assay | – | competition with immobilised ligand | 1 µM | remaining binding | 79%
O=C(Nc1cnn(-c2csc(C(=O)NC3COC3)c2)c1)Nc1c(F)cccc1Cl | enzyme activity | inhibitor | – | 5 µM | remaining activity | 97%
N#CCCc1ccc2c(c1)-c1[nH]c3ccc([N+](=O)[O-])cc3c1CC(=O)N2 | cell-free assay | – | – | 0.5 µM | remaining signal | 98.6%
CCCCNc1ncc2c(-c3ccc(F)cc3)nn(C[C@H]3CC[C@H](N)CC3)c2n1 | target engagement in cells | inhibitor | chemoproteomics | 20 mM | inhibition | 77.8%
NS(=O)(=O)c1cc(NC(=O)C2(c3ccccc3Cl)CC2)ccc1Oc1cccc(Cl)c1 | cell-free assay | – | competition with immobilised ligand | 1 µM | remaining binding | 49%
COc1ccc(COc2ccc(Cc3cnc(N)nc3N)cc2OC)cc1 | cell-free assay | – | – | 0.5 µM | remaining signal | 106%
O=C(NS(=O)(=O)c1ccc(NCC2CCOCC2)c([N+](=O)[O-])c1)c1ccc(N2CCN(Cc3ccc(C(F)(F)F)cc3-c3ccc(Cl)cc3)CC2)cc1Oc1cnc2[nH]ccc2c1 | cell-free assay | – | competition with immobilised ligand | 1 µM | remaining binding | 100%
Cc1ccc(NC(=O)c2ccc(CN3CCN(C)CC3)cc2)cc1Nc1nc(-c2cccnc2)cs1 | cell-free assay | – | – | 0.5 µM | remaining signal | 103%
C[C@H](c1ccc(F)cc1)N(Cc1cccc(C(=O)O)c1)C(=O)c1cnc2ccccc2c1 | cell-free assay | – | competition with immobilised ligand | 1 µM | remaining binding | 100%
Cc1cnc(NC2CCOCC2)nc1-n1cnc(C(=O)NC(CN)c2cc(F)cc(Cl)c2)c1 (stereo not shown) | enzyme activity | inhibitor | radiometric | 1 µM | remaining activity | 100%
O=C1NC(=O)c2cc(Nc3ccc(F)cc3)c(Nc3ccc(F)cc3)cc21 | cell-free assay | – | – | 0.5 µM | remaining signal | 107%
Cc1noc([C@H]2C[C@@H](c3ccc(C(F)(F)F)cc3)CN(C(=O)N3CCS(=O)(=O)C3)C2)n1 | cell-free assay | – | competition with immobilised ligand | 1 µM | remaining binding | 100%
